Experimental data collected from several papers.
Lines come from different studies, so protocols differ.
Effect on: cell growth or viability

| SMILES | cell line | test | conditions | quantity | result |
| --- | --- | --- | --- | --- | --- |
| COc1cc2c3c(n(CCCN4CCOCC4)c(=O)c2cc1OC)-c1nc2c(cc1C3=O)OCO2 | RD-ES | MTS | 72 h | IC50 | 0.608 µM |
| C=CC(=O)NC1CCN(c2ncc3ncnc(Nc4ccc(Oc5ccc6c(c5)ncn6C)c(C)c4)c3n2)CC1 | NCI-H2172 | – | – | EC50 | 6.65 µM |
| Nc1ccc(/C=C/C(=O)N2CCc3c(oc4c(-c5ccc(F)cc5)cc(-c5ccc(C(=O)N6C[C@@H]7[C@H](C6)C7(F)F)nn5)cc34)C2)cn1 | BXPC-3 | CCK-8 | 72 h | IC50 | > 20 µM |
| Cc1nc(Nc2ccc3c(c2)/C(=C/c2ccccc2Cl)C(=O)N3)c2ccccc2n1 | B16 | MTT | – | IC50 | 3.34 µM |
| O=C(O)c1cccnc1Nc1cccc(C(F)(F)F)c1 | BXPC-3 | SRB | 48 h | GI50 | > 30 µM |
| COc1cc2c3c(n(CCCNCCO)c(=O)c2cc1OC)-c1nc2c(cc1C3=O)OCO2 | RD-ES | MTS | 72 h | IC50 | 0.022 µM |
| Nc1ccc(/C=C/C(=O)N2CCc3c(oc4c(-c5ccc(F)cc5)cc(-c5ccc(C(=O)N6CCOCC6)nn5)cc34)C2)cn1 | BXPC-3 | CCK-8 | 72 h | IC50 | > 20 µM |
| C=CC(=O)c1cccnc1Nc1cc(C(F)(F)F)ccc1OC | BXPC-3 | SRB | 48 h | GI50 | 6.19 µM |
| Cc1nc(Nc2ccc3c(c2)C(C)(C)C(=O)N3C)c2ccccc2n1 | B16 | MTT | – | IC50 | 14 µM |
| C=CC(=O)c1cccnc1Nc1cccc(C(F)(F)F)c1 | BXPC-3 | SRB | 48 h | GI50 | 17.5 µM |
| Cc1nc(Nc2ccc3c(c2)CC(=O)N3)c2ccccc2n1 | B16 | MTT | – | IC50 | 3.13 µM |
| COc1cc2c3c(n(CCCNC(C)C)c(=O)c2cc1OC)-c1nc2c(cc1C3=O)OCO2 | RD-ES | MTS | 72 h | IC50 | 0.031 µM |
